Results from ChEMBL document CHEMBL4177755, “Combating Drug-Resistant Fungi with Novel Imperfectly Amphipathic Palindromic Peptides” (J Med Chem, 2018).
≈ marks a conversion by molar mass, not a printed value. Calls of active or inactive are those of the source. The rule behind the calls is not given here. Bridge positions count the residues as written; N and C are the ends. Square brackets hold non-standard residues; d marks the D form. Peptide text beside a SMILES is read from it. * marks the point of attachment. X1 = CC[C@H](C)CCCCC(=O)*; Dab = NCC[C@H](N)C(=O)O

Legend:
Salmonella typhimurium [1] = assay: Bactericidal activity against Salmonella typhimurium ATCC 14028; type: functional, Salmonella enterica subsp. enterica serovar Typhimurium; details: Salmonella enterica, read-out: MBC99.9
Method in brief: (§1)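 Wells from the 24 h, 37 °C MHB microdilution plates (bacteria at a final (0.5−1) × 10^5 CFU/mL; peptide diluted in 0.2% BSA) were plated on agar and incubated overnight. MBC is the lowest concentration killing >99.9% of cells. Each test was reproduced at least 3 times.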

[2] = system: Staphylococcus epidermidis; assay: Bactericidal activity against Staphylococcus epidermidis ATCC 12228; type: functional; details: read-out: MBC99.9; method in brief: as §1
Escherichia coli [3] = assay: Antibacterial activity against Escherichia coli ATCC 25922 after 18 hrs in presence of 12.5% human heat-inactivated serum by broth dilution method; type: functional; details: ATCC 25922, 18 h
Staphylococcus aureus [4] = assay: Bactericidal activity against Staphylococcus aureus ATCC 25923; type: functional; details: read-out: MBC99.9; method in brief: as §1
Escherichia coli [5] = assay: Antibacterial activity against Escherichia coli ATCC 25922 after 18 hrs in presence of 50% human heat-inactivated serum by broth dilution method; type: functional; details: ATCC 25922, 18 h
Escherichia coli [6] = assay: Antibacterial activity against Escherichia coli ATCC 25922 after 18 hrs in presence of FeCl3 by broth dilution method; type: functional; details: ATCC 25922, 18 h
[7] = Bactericidal activity against Salmonella pullorum ATCC 7913; type: functional, Salmonella enterica subsp. enterica serovar Pullorum; details: Salmonella enterica, read-out: MBC99.9; method in brief: as §1
Staphylococcus aureus [8] = assay: Antibacterial activity against Staphylococcus aureus ATCC 29213 after 24 hrs; type: functional; details: ATCC 29213, 24 h
Method in brief: (§2)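 Modified NCCLS broth microdilution. Mid-log bacteria at (0.5−1) × 10^5 CFU/mL in MHB were mixed 1:1 with peptide serially diluted in 0.2% BSA and incubated 24 h at 37 °C. Absorbance was read at 492 nm; MIC is the lowest concentration inhibiting 95% of growth. At least 3 repeats.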

Escherichia coli [9] = assay: Antibacterial activity against Escherichia coli ATCC 25922 after 18 hrs in presence of CaCl2 by broth dilution method; type: functional; details: ATCC 25922, 18 h
Staphylococcus aureus [10] = assay: Antibacterial activity against methicillin-resistant Staphylococcus aureus ATCC 4330 after 24 hrs; type: functional; details: ATCC 4330, 24 h; method in brief: as §2
Escherichia coli [11] = assay: Antibacterial activity against Escherichia coli ATCC 25922 after 18 hrs in presence of KCl by broth dilution method; type: functional; details: ATCC 25922, 18 h
Escherichia coli [12] = assay: Bactericidal activity against Escherichia coli 1005; type: functional; details: read-out: MBC99.9; method in brief: as §1
Escherichia coli [13] = assay: Antibacterial activity against Escherichia coli 1005 after 24 hrs; type: functional; details: Escherichia coli, 1005, 24 h
Method in brief: (§3)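 Broth microdilution. Mid-log bacteria in MHB at a final (0.5−1) × 10^5 CFU/mL were mixed with equal volumes of peptide serially diluted in 0.2% BSA. Plates were incubated 24 h at 37 °C and read at A492. MIC is the lowest concentration inhibiting 95% of growth. Each test was repeated at least 3 times.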

[14] = system: Staphylococcus epidermidis; assay: Antibacterial activity against Staphylococcus epidermidis ATCC 12228 after 24 hrs; type: functional; details: ATCC 12228, 24 h; method in brief: as §3
Escherichia coli [15] = assay: Antibacterial activity against Escherichia coli ATCC 25922 after 18 hrs in presence of NH4Cl by broth dilution method; type: functional; details: ATCC 25922, 18 h
Escherichia coli [16] = assay: Antibacterial activity against Escherichia coli ATCC 25922 after 18 hrs in presence of ZnCl2 by broth dilution method; type: functional; details: ATCC 25922, 18 h
[17] = Antibacterial activity against Salmonella pullorum ATCC 7913 after 24 hrs; type: functional, Salmonella enterica subsp. enterica serovar Pullorum; details: Salmonella enterica, ATCC 7913, 24 h; method in brief: as §3
Staphylococcus aureus [18] = assay: Antibacterial activity against Staphylococcus aureus ATCC 25923 after 24 hrs; type: functional; details: ATCC 25923, 24 h; method in brief: as §2
Escherichia coli [19] = assay: Antibacterial activity against Escherichia coli ATCC 25922 after 18 hrs in presence of NaCl by broth dilution method; type: functional; details: ATCC 25922, 18 h
Escherichia coli [20] = assay: Bactericidal activity against Escherichia coli ATCC 25922; type: functional; details: read-out: MBC99.9; method in brief: as §1
Staphylococcus aureus [21] = assay: Bactericidal activity against Staphylococcus aureus ATCC 29213; type: functional; details: read-out: MBC99.9; method in brief: as §1
Staphylococcus aureus [22] = assay: Bactericidal activity against methicillin-resistant Staphylococcus aureus ATCC 4330; type: functional; details: read-out: MBC99.9
Method in brief: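 Bacteria at (0.5−1) × 10^5 CFU/mL in MHB were exposed to serially diluted peptide (0.2% BSA) for 24 h at 37 °C, then 50 μL aliquots were plated on agar overnight. MBC is the lowest concentration killing >99.9% of cells. At least 3 repeats.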

Escherichia coli [23] = assay: Antibacterial activity against Escherichia coli ATCC 25922 after 24 hrs; type: functional; details: ATCC 25922, 24 h; method in brief: as §3
Salmonella typhimurium [24] = assay: Antibacterial activity against Salmonella typhimurium ATCC 14028 after 24 hrs; type: functional, Salmonella enterica subsp. enterica serovar Typhimurium; details: Salmonella enterica, ATCC 14028, 24 h; method in brief: as §3
Escherichia coli [25] = assay: Antibacterial activity against Escherichia coli ATCC 25922 after 18 hrs in presence of MgCl2 by broth dilution method; type: functional; details: ATCC 25922, 18 h
Escherichia coli [26] = assay: Antibacterial activity against Escherichia coli ATCC 25922 after 18 hrs in presence of 25% human heat-inactivated serum by broth dilution method; type: functional; details: ATCC 25922, 18 h
Lipid bilayer [27] = assay: Binding affinity to phosphatidylcholine/cholesterol large unilamellar vesicle assessed as induction of calcein leakage at 2 to 32 uM after 15 mins by spectrofluorophotometric method; details: 0.25 h
Method in brief: (§4)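 Large unilamellar vesicles were made from PG/CL/PE (2:1:7), PC/PE/PI/ergosterol (5:4:1:2) or PC/cholesterol (10:1), loaded with 70 mM calcein in Tris/NaCl/EDTA buffer at pH 7.4, frozen and thawed 20 times, and extruded through 100 nm filters. Free dye was removed by gel filtration, and peptide-induced calcein release was measured.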

Lipid bilayer [28] = assay: Binding affinity to phosphatidylglycerol/cardiolipin/phosphatidylethanolamine large unilamellar vesicle assessed as induction of calcein leakage at 2 to 32 uM after 15 mins by spectrofluorophotometric method; method in brief: as §4

| Structure (SMILES) | MBC (Salmonella typhimurium [1]) [µM] | MBC [2] [µM] | MIC (Escherichia coli [3]) [µM] | MBC (Staphylococcus aureus [4]) [µM] | MIC (Escherichia coli [5]) [µM] | MIC (Escherichia coli [6]) [µM] | MBC [7] [µM] | MIC95 (Staphylococcus aureus [8]) [µM] | MIC (Escherichia coli [9]) [µM] | MIC95 (Staphylococcus aureus [10]) [µM] | MIC (Escherichia coli [11]) [µM] | MBC (Escherichia coli [12]) [µM] | MIC95 (Escherichia coli [13]) [µM] | MIC95 [14] [µM] | MIC (Escherichia coli [15]) [µM] | MIC (Escherichia coli [16]) [µM] | MIC95 [17] [µM] | MIC95 (Staphylococcus aureus [18]) [µM] | MIC (Escherichia coli [19]) [µM] | MBC (Escherichia coli [20]) [µM] | further results |
| --- | --- | --- | --- | --- | --- | --- | --- | --- | --- | --- | --- | --- | --- | --- | --- | --- | --- | --- | --- | --- | --- |
| CC[C@H](C)CCCCC(=O)N[C@@H](CCN)C(=O)N[C@H](C(=O)N[C@@H](CCN)C(=O)N[C@H]1CCNC(=O)[C@H]([C@@H](C)O)NC(=O)[C@H](CCN)NC(=O)[C@H](CCN)NC(=O)[C@H](CC(C)C)NC(=O)[C@@H](Cc2ccccc2)NC(=O)[C@H](CCN)NC1=O)[C@@H](C)O (X1-[Dab]T[Dab][Dab][Dab][dF]L[Dab][Dab]T; lactam 4-C) | 2 (≈ 2.41 µg/mL) | 32 (≈ 38.5 µg/mL) | 2 | 64 (≈ 77 µg/mL) | 4 | 2 | 2 (≈ 2.41 µg/mL) | 64 (≈ 77 µg/mL) | 2 | 64 (≈ 77 µg/mL) | 2 | 2 (≈ 2.41 µg/mL) | 1 (≈ 1.2 µg/mL) | 32 (≈ 38.5 µg/mL) | 2 | 2 | 1 (≈ 1.2 µg/mL) | 32 (≈ 38.5 µg/mL) | 8 | 4 (≈ 4.81 µg/mL) | MBC (Staphylococcus aureus [21]): 64 µM (≈ 77 µg/mL); MBC (Staphylococcus aureus [22]): 64 µM (≈ 77 µg/mL); MIC95 (Escherichia coli [23]): 2 µM (≈ 2.41 µg/mL); MIC95 (Salmonella typhimurium [24]): 2 µM (≈ 2.41 µg/mL); MIC (Escherichia coli [25]): 4 µM; MIC (Escherichia coli [26]): 2 µM |
| O=C(O)c1cn(C2CC2)c2cc(N3CCNCC3)c(F)cc2c1=O [CIPROFLOXACIN] | 16 (≈ 5.3 µg/mL) | 4 (≈ 1.33 µg/mL) | 2 | 8 (≈ 2.65 µg/mL) | 4 | 4 | 4 (≈ 1.33 µg/mL) | 4 (≈ 1.33 µg/mL) | 8 | 1 (≈ 0.331 µg/mL) | 2 | 4 (≈ 1.33 µg/mL) | 2 (≈ 0.663 µg/mL) | 2 (≈ 0.663 µg/mL) | 2 | 2 | 2 (≈ 0.663 µg/mL) | 8 (≈ 2.65 µg/mL) | 2 | 4 (≈ 1.33 µg/mL) | Activity (Lipid bilayer [27]): Not Active; MBC (Staphylococcus aureus [21]): 4 µM (≈ 1.33 µg/mL); MBC (Staphylococcus aureus [22]): 1 µM (≈ 0.331 µg/mL); MIC95 (Escherichia coli [23]): 2 µM (≈ 0.663 µg/mL); MIC95 (Salmonella typhimurium [24]): 8 µM (≈ 2.65 µg/mL); Activity (Lipid bilayer [28]): inactive; MIC (Escherichia coli [25]): 8 µM; MIC (Escherichia coli [26]): 2 µM |
